Measured values as given in PMC3361572 (Chemistry & biology, 2012).
“Also recorded” adds a separate entry of the source.

How the values were obtained:
[1] = system: brain 2-AG, AA, AEA, PEA, OEA; experiment: brain lipid profile of inhibitor-treated mice; format: in vivo, mouse
[2] = molecular target: T1, FAAH (Mus musculus, UniProt O08914); experiment: AEA hydrolytic activity of brain tissue from treated mice; format: in vivo; conditions: KML29-treated mice, 1–40 mg kg^−1 p.o.
T1 sequence (O08914 1-579): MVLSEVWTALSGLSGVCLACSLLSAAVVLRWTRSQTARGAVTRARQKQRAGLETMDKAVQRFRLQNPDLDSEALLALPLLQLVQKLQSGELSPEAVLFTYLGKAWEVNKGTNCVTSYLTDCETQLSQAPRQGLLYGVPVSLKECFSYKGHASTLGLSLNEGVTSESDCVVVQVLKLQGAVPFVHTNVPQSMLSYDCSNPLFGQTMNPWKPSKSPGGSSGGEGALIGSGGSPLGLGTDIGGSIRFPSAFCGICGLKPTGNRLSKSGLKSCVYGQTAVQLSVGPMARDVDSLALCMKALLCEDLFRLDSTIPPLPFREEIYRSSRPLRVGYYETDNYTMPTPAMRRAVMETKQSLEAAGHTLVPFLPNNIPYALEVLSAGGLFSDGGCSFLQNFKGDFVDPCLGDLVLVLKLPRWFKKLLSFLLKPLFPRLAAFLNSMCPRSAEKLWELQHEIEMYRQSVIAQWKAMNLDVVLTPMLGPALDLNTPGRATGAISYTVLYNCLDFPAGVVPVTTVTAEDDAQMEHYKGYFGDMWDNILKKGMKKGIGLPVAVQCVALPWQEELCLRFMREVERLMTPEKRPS
How it was run: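 C57Bl/6 mice were dosed orally with the test compound (1–40 mg kg−1) or vehicle. The compound was dissolved in PEG by prolonged sonication and mild heating. Mice were killed after 4 h. Brain was analysed for 2-AG, AA, AEA, PEA and OEA, and brain proteomes for residual AEA and 2-AG hydrolysis (substrate assay). n = 3 mice/group, means ± SEM, compared with vehicle-treated mice.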

[3] = molecular target: T2, MAGL (Mus musculus, UniProt O35678); experiment: competitive ABPP, mouse brain membrane proteome; format: biochemical
T2 sequence (O35678 1-303): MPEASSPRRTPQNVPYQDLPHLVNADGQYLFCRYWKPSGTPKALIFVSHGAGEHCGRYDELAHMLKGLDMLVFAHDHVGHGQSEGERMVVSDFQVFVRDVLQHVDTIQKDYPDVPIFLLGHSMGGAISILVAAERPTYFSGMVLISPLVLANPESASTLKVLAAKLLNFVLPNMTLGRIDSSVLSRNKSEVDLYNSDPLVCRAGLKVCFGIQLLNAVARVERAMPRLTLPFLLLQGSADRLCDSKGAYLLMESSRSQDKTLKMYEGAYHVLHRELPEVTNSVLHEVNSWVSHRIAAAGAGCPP

[4] = dissolution in dosing vehicle; format: physicochemical
How it was run: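 Test compound was dissolved with prolonged sonication and mild heating. Vehicle was PEG for oral dosing, or saline:emulphor:ethanol (18:1:1) for i.p. dosing.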

[5] = molecular target: T1, FAAH; experiment: competitive ABPP of brain from inhibitor-treated mice; format: in vivo
[6] = molecular target: T3, MAGL (Rattus norvegicus, UniProt Q8R431); experiment: competitive ABPP of peripheral tissues from KML29-treated rats; format: in vivo; conditions: 4 h
T3 sequence (Q8R431 1-303): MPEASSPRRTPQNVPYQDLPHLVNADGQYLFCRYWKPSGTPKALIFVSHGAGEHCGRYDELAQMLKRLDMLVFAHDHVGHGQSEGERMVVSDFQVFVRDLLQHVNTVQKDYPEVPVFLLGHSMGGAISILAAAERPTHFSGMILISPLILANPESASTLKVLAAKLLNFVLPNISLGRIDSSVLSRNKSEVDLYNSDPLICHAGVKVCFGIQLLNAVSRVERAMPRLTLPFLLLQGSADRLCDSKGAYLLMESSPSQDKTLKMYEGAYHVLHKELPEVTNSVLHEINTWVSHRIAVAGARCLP
How it was run: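 Wistar rats were injected i.p. with the test compound (1–40 mg kg−1) or vehicle. Vehicle was saline:emulphor:ethanol 18:1:1, with prolonged sonication and mild heating to dissolve. Rats were killed at 4 h. Brain, liver, lung and spleen proteomes were labelled with FP-Rh, separated by SDS-PAGE and scanned for in-gel fluorescence. Inhibition was scored as reduced probe labelling. n = 3 rats/group.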

[7] = molecular target: T4, FAAH (Rattus norvegicus, UniProt P97612); experiment: competitive ABPP, rat brain membrane proteome; format: biochemical
T4 sequence (P97612 1-579): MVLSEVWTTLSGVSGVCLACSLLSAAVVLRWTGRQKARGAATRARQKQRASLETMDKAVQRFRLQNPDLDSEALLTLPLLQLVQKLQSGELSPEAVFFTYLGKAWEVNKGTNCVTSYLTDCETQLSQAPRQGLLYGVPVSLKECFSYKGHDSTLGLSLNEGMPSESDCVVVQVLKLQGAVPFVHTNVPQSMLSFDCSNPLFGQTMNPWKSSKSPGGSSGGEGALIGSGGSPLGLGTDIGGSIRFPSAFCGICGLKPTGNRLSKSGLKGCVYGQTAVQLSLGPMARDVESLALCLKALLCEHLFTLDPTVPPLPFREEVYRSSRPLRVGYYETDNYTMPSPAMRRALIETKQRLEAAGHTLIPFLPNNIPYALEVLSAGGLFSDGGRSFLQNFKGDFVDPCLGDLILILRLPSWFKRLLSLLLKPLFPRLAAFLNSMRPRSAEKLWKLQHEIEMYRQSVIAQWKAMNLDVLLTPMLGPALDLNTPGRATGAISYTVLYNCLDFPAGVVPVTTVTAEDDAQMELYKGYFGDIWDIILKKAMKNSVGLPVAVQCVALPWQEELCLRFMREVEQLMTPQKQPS
How it was run: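 Rat brain proteome pre-treated with test compound, then labelled with the serine hydrolase-directed fluorophosphonate-rhodamine (FP-Rh) activity-based probe. Proteins separated by SDS-PAGE and detected by in-gel fluorescence scanning. Inhibition scored as loss of FP-Rh labelling of the FAAH band. IC50 calculated from the gel-based ABPP data.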

[8] = molecular target: T1, FAAH; experiment: competitive ABPP, mouse brain membrane proteome; format: biochemical; conditions: mouse brain proteome, concentration range tested 0.001–50 μM
How it was run: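 Brain (mouse or rat) or mouse lung proteomes were preincubated with the test compound, then treated with the serine hydrolase probe FP-Rh. Samples were separated by SDS-PAGE and read by in-gel fluorescence scanning. Inhibition was taken as reduced FP-Rh labelling of MAGL, ABHD6, FAAH or CES bands, and IC50 values were calculated from quantified gel bands. Three independent experiments.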

O=C(OC(C(F)(F)F)C(F)(F)F)N1CCC(C(O)(c2ccc3c(c2)OCO3)c2ccc3c(c2)OCO3)CC1 [KML29]
brain 2-AG and NAE levels, chronic dosing ([1]; 40 mg kg^−1 p.o., six days): selectively raise 2-AG, but not NAE levels
peak increase in brain 2-AG over vehicle controls ([1]; 20 and 40 mg kg^−1 p.o., 4 h): ~ 10 fold
brain levels of AEA, PEA and OEA ([1]; all tested doses p.o., 4 h): unaltered
change in brain 2-AG ([1]; doses as low as 5 mg kg^−1 p.o., 4 h): significant elevations
change in brain arachidonic acid (AA) ([1]; p.o., 4 h, concomitant with 2-AG elevations): significant reductions
time of maximal elevations of 2-AG and reductions of AA in brain ([1]; single oral dose 20 mg kg^−1): 1 h
brain AEA levels during time course ([1]; single oral dose 20 mg kg^−1, 24 h period): unaltered
residual FAAH activity in brain proteomes (substrate assay) [2]: lack of any effect on FAAH
selectivity for MAGL relative to ABHD6 ([3]; mouse brain proteome, competitive ABPP): greater than 100 fold
inhibitor concentrations with selective inhibition of MAGL ([3]; mouse brain serine hydrolase activities, full ABPP gel): ≤ 1 µM
dissolution in vehicles for p.o. (PEG) or i.p. [saline:emulphor:ethanol (18:1:1)] administration [4]: Prolonged sonication and mild heating were also required
brain FAAH inhibition, chronic dosing ([5]; 40 mg kg^−1 p.o., six days): selectively inhibited MAGL without any effect on FAAH
selectivity over brain FAAH ([5]; all doses tested 1–40 mg kg^−1 p.o., 4 h): complete selectivity over FAAH
selectivity for MAGL over FAAH during time course ([5]; single oral dose 20 mg kg^−1, 24 h time course): complete selectivity for MAGL over FAAH
MAGL inhibition in lung and spleen ([6]; 5 mg kg^−1 i.p.): complete MAGL inhibition
MAGL inhibition in liver ([6]; 20 mg kg^−1 i.p.): complete MAGL inhibition
FAAH inhibition / cross-reactivity (gel-based ABPP) ([7]; rat brain proteome): no detectable cross-reactivity; also recorded: No inhibition of FAAH was detected
IC50 ([7]; read-out: IC50 (95% CI), rat FAAH, competitive ABPP, rat brain membrane proteome): > 50 µM
FAAH inhibition / cross-reactivity (gel-based ABPP) [8]: No inhibition of FAAH was detected; also recorded: complete selectivity for MAGL over FAAH
